Series [1] can be described thus: Inhibition of humanized rabbit cathepsin K Tyr61Asp and Val157Leu mutant. Also on record: species or system Homo sapiens.
Another series addresses T1, Cathepsin K (Oryctolagus cuniculus, UniProt P43236).
T1 sequence (P43236 whole entry): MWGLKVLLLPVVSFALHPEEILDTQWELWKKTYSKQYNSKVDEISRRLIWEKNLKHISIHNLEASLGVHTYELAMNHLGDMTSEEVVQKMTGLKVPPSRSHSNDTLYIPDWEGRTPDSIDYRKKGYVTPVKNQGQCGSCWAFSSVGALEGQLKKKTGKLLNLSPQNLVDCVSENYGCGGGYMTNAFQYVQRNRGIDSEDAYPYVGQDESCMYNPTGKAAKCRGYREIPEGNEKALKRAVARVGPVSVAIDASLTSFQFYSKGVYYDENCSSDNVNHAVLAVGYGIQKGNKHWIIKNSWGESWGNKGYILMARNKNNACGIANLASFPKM
Kind of series: Inhibition of rabbit cathepsin K.

Series [2] in a line: Selectivity for rabbit cathepsin K over human cathepsin B. The method, boiled down: (§1)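 Counterscreens used human Cat B and Cat S. Selectivity is expressed against humanized rabbit Cat K.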
Series [3] in a line: Selectivity for rabbit cathepsin K over human cathepsin S. The method in brief:
as §1

Series [4] is described as follows: Metabolic stability in po dosed rat bile assessed as drug recovery after 96 hrs. Format: ADME, organism-based. As to conditions: read-out: Stability. The method in brief: (§2)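 Radiolabeled compound was given orally to bile-cannulated rats. Radioactivity was recovered from bile, urine and feces over 96 h and expressed as percent of dosed radioactivity.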
Series [5] in a line: Metabolic stability in po dosed rat urine assessed as drug recovery after 96 hrs. Format: ADME, organism-based. To be noted: read-out: Stability. The method, boiled down: as §2
Series [6] is described as follows: Metabolic stability in po dosed rat feces assessed as drug recovery after 96 hrs. Format: ADME, organism-based. As to conditions: faeces, read-out: Stability. The method in brief:
as §2

Series [7] is described as follows: Metabolic stability in po dosed rat assessed as drug recovery after 96 hrs. Format: ADME, organism-based. To be noted: in vivo. The method in brief:
as §2

Series [8] has as its system Rattus norvegicus. Nature of the series: Metabolic stability in po dosed rat assessed as (1R,2R)-5,5-dichloro-N-(1-cyanocyclopropyl)-2-(4-(4-(methylsulfonyl)phenyl)-1H-pyrazol-3-yl)cyclohexanecarboxamide level after 96 hrs. Format: ADME, organism-based. To be noted: in vivo.
The nature of series [9]: Inhibition of bone resorption in rabbit bone. Format: functional, tissue-based, Oryctolagus cuniculus, Bone element.
A short description of series [10]: Bone resorption shift, ratio of IC50 for inhibition of bone resorption in rabbit bone to IC50 for rabbit cathepsin K. Format: functional, Oryctolagus cuniculus. The method, boiled down: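 Bone resorption shift is the rabbit bone resorption IC50 divided by the rabbit Cat K IC50.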
Series [11] in a line: Selectivity for rabbit cathepsin K over human cathepsin C.
The nature of series [12]: Selectivity for rabbit cathepsin K over human cathepsin H.
A short description of series [13]: Selectivity for rabbit cathepsin K over human cathepsin Z.
Series [14] in a line: Selectivity for rabbit cathepsin K over human cathepsin V.
A short description of series [15]: Selectivity for rabbit cathepsin K over human cathepsin F.
The nature of series [16]: Inhibition of bone resorption in rhesus monkey bone. Format: functional, tissue-based, Macaca mulatta, Bone element.
The test system of series [17] is Rhesus monkey. Nature of the series: Inhibition of bone resorption in ovariectomized monkey model of osteoporosis assessed as reduction of urinary-N-telopeptide fragment level at 1 mg/kg, po qd for 1 week. Format: functional, Macaca mulatta, Urine. On the set-up: scale not given: the % may be the effect or the level left. The method in brief: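 Adult ovariectomized rhesus monkeys given drug or vehicle orally once daily at 1 mpk for 1 week. Bone resorption was followed by urinary N-telopeptide (NTx) normalized to creatinine (nM/mM), and the value is the mean reduction versus vehicle-treated animals.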

The nature of series [18]: Cmax in ovariectomized monkey model of osteoporosis at 1 mg/kg, po qd for 1 week. To be noted: female, rhesus monkey, in vivo. Also on record: dose 1 mg/kg, route oral. Format: ADME, organism-based, Macaca mulatta. The method, boiled down: (§3)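 Adult ovariectomized rhesus monkeys dosed orally once daily at 1 mpk for 1 week, dosing volume 1 mL/kg, fasted overnight before morning dosing. Plasma drug levels were taken on the final day of dosing and analyzed by LC-MS after protein precipitation with 1.5 volumes acetonitrile and centrifugation.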

The nature of series [19]: Tmax in ovariectomized monkey model of osteoporosis at 1 mg/kg, po qd for 1 week. Format: ADME, organism-based, Macaca mulatta. Also on record: dose 1 mg/kg, route oral. To be noted: female, rhesus monkey, in vivo. The method, boiled down: as §3
Series [20] in a line: Drug level in ovariectomized monkey model of osteoporosis at 1 mg/kg, po qd for 1 week measured after 24 hrs of last dose. Format: ADME, organism-based, Macaca mulatta. On the set-up: dose 1 mg/kg, route oral. To be noted: female, rhesus monkey, in vivo, read-out: Drug uptake. The method in brief:
as §3

Series [21] can be described thus: AUC in ovariectomized monkey model of osteoporosis at 1 mg/kg, po qd for 1 week. On the set-up: dose 1 mg/kg, route oral. To be noted: female, rhesus monkey, in vivo. Format: ADME, organism-based, Macaca mulatta. The method, boiled down:
as §3

For another series, the species on record is Homo sapiens. Kind of series: Inhibition of humanized rabbit cathepsin K Tyr61Asp and Val157Leu mutant in presence of 0.2 uM citrate buffer at 0.12 uM. The method in brief:
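Reversibility test: a 1:1 mixture of humanized rabbit Cat K and inhibitor (0.12 µM) was preincubated 15 min, then diluted 500-fold into substrate-containing buffer (0.2 µM citrate). Recovery of enzyme activity was followed over time against a control incubation, giving a recovery half-time.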

A short description of series [22]: Oral bioavailability in rat at 10 mL/kg. Format: ADME, organism-based. As to conditions: in vivo. The method in brief: (§4)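 Oral suspensions were given to overnight-fasted animals in the morning, at 10 mL/kg in rats, 5 mL/kg in dogs and 1 mL/kg in monkeys. Intravenous dosing was 1 mL/kg in all species. Plasma was sampled at intervals and analyzed by LC-MS after protein precipitation with 1.5 volumes acetonitrile and centrifugation.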

Series [23] in a line: Clearance in rat at 10 mL/kg, po. Format: ADME, organism-based. To be noted: in vivo. The method in brief:
as §4

Series [24] is described as follows: Half life in rat at 10 mL/kg, po. As to conditions: in vivo. Format: ADME, organism-based. The method, boiled down:
as §4

The test system of series [25] is Rattus norvegicus. Nature of the series: Volume of distribution in rat at 10 mL/kg, po. Format: ADME, organism-based. As to conditions: in vivo. The method in brief:
as §4

A short description of series [26]: Oral bioavailability in dog at 5 mL/kg. Format: ADME, organism-based, Canis lupus familiaris. To be noted: in vivo. The method, boiled down:
as §4

Series [27] in a line: Clearance in dog at 5 mL/kg, po. Format: ADME, organism-based, Canis lupus familiaris. As to conditions: in vivo. The method, boiled down: as §4
Series [28] is described as follows: Half life in dog at 5 mL/kg, po. Format: ADME, organism-based, Canis lupus familiaris. To be noted: in vivo. The method in brief:
as §4

A further series has as its system Canis familiaris. Kind of series: Volume of distribution in dog at 5 mL/kg, po. Format: ADME, organism-based, Canis lupus familiaris. To be noted: in vivo. The method, boiled down:
as §4

Series [29] in a line: Oral bioavailability in rhesus monkey at 1 mL/kg. Format: ADME, organism-based, Macaca mulatta. As to conditions: in vivo. The method, boiled down:
as §4

Series [30] in a line: Clearance in rhesus monkey at 1 mL/kg, po. Format: ADME, organism-based, Macaca mulatta. As to conditions: in vivo. The method, boiled down:
as §4

Series [31] in a line: Half life in rhesus monkey at 1 mL/kg, po. Format: ADME, organism-based, Macaca mulatta. To be noted: in vivo. The method, boiled down:
as §4

Series [32] has as its system Rhesus monkey. Nature of the series: Volume of distribution in rhesus monkey at 1 mL/kg, po. Format: ADME, organism-based, Macaca mulatta. To be noted: in vivo. The method, boiled down:
as §4

Series [33] has as its system Rhesus monkey. Nature of the series: Inhibition of bone resorption in ovariectomized monkey model of osteoporosis assessed as reduction of urinary-N-telopeptide fragment level at 1 mg/kg administered once daily. Also on record: scale not given: the % may be the effect or the level left.
Series [34] in a line: Protein binding in rat plasma by ultracentrifugation. Format: ADME, cell-free. To be noted: read-out: PPB (converted).
The nature of series [35]: Protein binding in rabbit plasma by ultracentrifugation. To be noted: read-out: PPB (converted). Format: ADME, cell-free, Oryctolagus cuniculus.
Series [36] can be described thus: Protein binding in human plasma by ultracentrifugation. Format: ADME, cell-free. As to conditions: read-out: PPB (converted).

Where only a bound is given, the exact number is not on record here.

The results in this text go back to ChEMBL document CHEMBL1140150, “Identification of a nonbasic, nitrile-containing cathepsin K inhibitor (MK-1256) that is efficacious in a monkey model of osteoporosis” (J Med Chem, 2008).

On to `CS(=O)(=O)c1ccc(-c2cn(CC(F)(F)F)nc2[C@@H]2CCC(Cl)(Cl)C[C@H]2C(=O)NC2(C#N)CC2)cc1`, for which the half-maximal inhibitory concentration (IC50) in series [1] is 0.62 nM; at Cathepsin K, 6.1 nM; in series [9] it was 50 nM; in [16], 2 nM. Besides, the Selectivity ratio is greater than 16000 in series [2]; 4300 in [3]; 6000 in series [11]; greater than 140000 in series [12]; 1700 in [13]; 1100 in series [14]. In addition, in series [15], the Selectivity ratio was 110. Also, the dose excreted at 96 h in series [4] came to 16%; in series [5], 18%; in series [6], 58%; in [7] it was 92%. Further, the Activity in the series on Rattus norvegicus [8] is 0.1%; in the series with Rhesus monkey [17], 72%; in the series with Rhesus monkey [33], 76%. Also, the “Ratio IC50” value in series [10] is given as 8. Also, the peak concentration (Cmax) in [18] stood at 400 nM. Further, the Tmax in [19] worked out at 4 h. Also, the concentration at 24 h in [20] is 80 nM. The compound further had an AUC at 168 h in series [21] of 4.2 µM·h. Besides, the inhibition in the series filed under Homo sapiens was greater than 99%. The bioavailability in series [22] came out at 105%; in series [26] it was 60%; in series [29] it was 104%. Also, the apparent clearance (CL/F) turned out to be 7.8 mL/min/kg in series [23], 1.4 mL/min/kg in series [27] and 5 mL/min/kg in series [30]. Moreover, the half-life in [24] was 4.4 h; in [28], 34 h; in [31] it was 13 h. The results for the Vdss in the series with Rattus norvegicus [25], in the series with Canis familiaris and in the series with Rhesus monkey [32] were 2.8 L/kg, 2.1 L/kg and 3.4 L/kg, respectively.

As to `CSc1ccc(-c2cn(C)nc2[C@@H]2CCC(F)(F)C[C@H]2C(=O)NCC#N)cc1` (racemic), the results for the IC50 (in series [1]; on Cathepsin K; in series [9]) were 0.37 nM, 0.41 nM and 41 nM, respectively. Besides, the Selectivity ratio in series [2] amounted to 9500; in [3], 490. In series [10], the “Ratio IC50” value was found to be 100.

For `CS(=O)(=O)c1ccc(-c2cn(CC(F)(F)F)nc2[C@@H]2CCC(F)(F)C[C@H]2C(=O)NC2(C#N)CC2)cc1`, the half-maximal inhibitory concentration (IC50) in series [1] is 0.69 nM; at Cathepsin K, 9.3 nM; in series [9], 51 nM. For the same compound, the Selectivity ratio in series [2] was greater than 14000; in [3], 7100; in series [11], 6000; in [12], greater than 140000; in series [13], 1700; in [14], 1100. Further, the Selectivity ratio in series [15] amounted to 110. In series [10], the “Ratio IC50” value turned out to be 6. For the same compound, the bioavailability in series [22] was determined as 25%; in series [26], 31%. Further, the apparent clearance (CL/F) was found to be 14 mL/min/kg in [23] and 1.8 mL/min/kg in [27]. Further, the results for the half-life in [24] and in [28] were 4.4 h and 7.8 h, respectively. The results for the Vdss with Rattus norvegicus [25] and in the series on Canis familiaris were 3.2 L/kg and 1.2 L/kg, respectively.

Turning to `Cn1cc(-c2ccc(S(C)(=O)=O)cc2)c([C@@H]2CCC(F)(F)C[C@H]2C(=O)NC2(C#N)CC2)n1`, the values for the IC50 (in [1]; on Cathepsin K; in series [9]) were 0.81 nM, 4.5 nM and 35 nM, respectively. For the same compound, the Selectivity ratio in series [2] was found to be 4400; in series [3], 1200. Besides, in [10], the “Ratio IC50” value is given as 8.

`CSc1ccc(-c2ccccc2[C@@H]2CCC(F)(F)C[C@H]2C(=O)NCC#N)cc1`: the fraction unbound in [34], in series [35] and in series [36] was 0.15 throughout. The figures for the IC50 in series [1] and in series [9] were 0.28 nM and 16 nM, respectively. For the same compound, the Selectivity ratio in [2] is greater than 36000; in [3], 940. The “Ratio IC50” value in series [10] is on record as 53.

As to `CS(=O)(=O)c1ccc(-c2c[nH]nc2[C@@H]2CCC(F)(F)C[C@H]2C(=O)NC2(C#N)CC2)cc1`, the half-maximal inhibitory concentration (IC50) in series [1] is 1.8 nM; at Cathepsin K, 18.6 nM; in series [9], 120 nM. Further, the results for the Selectivity ratio in [2] and in [3] were 2900 and 2300, respectively. Moreover, the “Ratio IC50” value in series [10] was found to be 7.
